Bioassay records (PubChem)
SENP6 block = inhibitors of human SENP6 protease. Recombinant SENP6 catalytic domain, aminoluciferin luminescence. Q9GZR1. AID 2599. 1.8% of 330,000 active. inhibition, % at 10 µM;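 active = inhibition above about 50% at the single tested dose, limit read from the data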;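 also: plate controls were DMSO wells with enzyme for no effect and DMSO wells lacking enzyme for full effect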
Target sequence (Q9GZR1 628-1112 limits assumed): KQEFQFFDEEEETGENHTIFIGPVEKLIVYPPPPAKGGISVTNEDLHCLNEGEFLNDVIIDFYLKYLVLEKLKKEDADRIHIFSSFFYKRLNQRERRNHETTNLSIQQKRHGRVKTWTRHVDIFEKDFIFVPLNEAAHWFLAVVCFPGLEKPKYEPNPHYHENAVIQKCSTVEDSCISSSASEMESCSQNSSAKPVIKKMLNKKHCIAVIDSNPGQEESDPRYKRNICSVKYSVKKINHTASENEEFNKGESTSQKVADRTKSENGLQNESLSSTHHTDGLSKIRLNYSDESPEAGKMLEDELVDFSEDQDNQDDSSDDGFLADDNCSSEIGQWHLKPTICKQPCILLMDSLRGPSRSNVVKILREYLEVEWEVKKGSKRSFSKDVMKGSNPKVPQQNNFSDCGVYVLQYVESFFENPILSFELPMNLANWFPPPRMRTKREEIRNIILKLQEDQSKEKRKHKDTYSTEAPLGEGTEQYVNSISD
SENP1 inh = SENP1 (human) catalytic domain inhibition | AID 624204 | 0.21% of 360,000 active | inhibition, % at 10 µM | recombinant SENP1 catalytic domain, CyPet-SUMO1-YPet FRET cleavage;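 active = inhibition at least 30% at 10 µM, raw YFP signal under a set limit, fluorescence ratio 0.5 to 1.5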;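 also: 0% = enzyme with DMSO and 100% = no enzyme wells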
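Test system: recombinant human SENP1 catalytic domain, His6-tagged / Medium: pH 8 Tris buffer with EDTA, NaCl, BME, BSA, NP40, catalase / Also added: SUMO1 FRET substrate flanked by Cypet and Ypet, 25 nM / Times: 50 min reaction at room temperature / Signal: FRET, CFP and YFP emission / Control set: no-enzyme low control and enzyme-plus-DMSO high control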
Platelet DG rel = modulates dense granule release in human platelets. human platelet-rich plasma, SFLLRN dense granule ATP release, luminescence. AID 1663. inhibition, %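 (compounds screened at 7.5 µM in platelet-rich plasma)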. 0.22% of 300,000 active;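 active = mean replicate score, as percent of positive control, at or above 50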
SENP8 block-1 = blocks the human protease SENP8; inhibition, % at 10 µM; purified SENP8, Z-RLRGG-aminoluciferin cleavage, luminescence; 1.2% of 330,000 active; in the data active = inhibition above about 50%
Target sequence (Q96LD8 whole entry, looked up): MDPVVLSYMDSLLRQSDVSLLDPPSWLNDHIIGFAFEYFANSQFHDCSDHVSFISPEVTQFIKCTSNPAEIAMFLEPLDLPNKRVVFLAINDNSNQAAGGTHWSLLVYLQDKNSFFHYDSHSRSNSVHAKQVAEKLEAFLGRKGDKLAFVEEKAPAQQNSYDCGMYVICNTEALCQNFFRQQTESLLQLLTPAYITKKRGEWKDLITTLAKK
SENP7 inh = inhibitors of human SENP7 protease; 1.5% of 330,000 active; Q9BQF6; inhibition, % at 5 µM; recombinant SENP7, Z-RLRGG-aminoluciferin luminescence, 40 min;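 active = inhibition above about 50% at the single test dose, limit read from the data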;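 also: plate controls were DMSO with enzyme for no effect and no enzyme buffer wells for full effect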
SENP8 block-2 = blocks human SENP8 cleavage of Nedd8 substrate; recombinant SENP8, Nedd8 substrate fluorescence; Q96LD8; inhibition, % at 20 µM; 0.64% of 360,000 active; in the data active = inhibition mostly above about 40%, no sharp cut-off; inactive = mostly below about 27%
SENP8 conf = confirmation of human SENP8 protease inhibitors | shares compounds with SENP7 inh | Recombinant SENP8, Z-RLRGG-aminoluciferin luminescence, 60 min | inhibition, % at 12.5 µM | 40% of 6,200 active;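 active = mean inhibition across replicates above about 50%, limit read from the data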
SENP6 confirm = confirmation of human SENP6 protease inhibitors; 58% of 6,200 active; recombinant SENP6, Z-RLRGG-aminoluciferin luminescence; shares compounds with SENP7 inh; AID 488915; inhibition, % at 12.5 µM
SENP7 confirm = human SENP7 inhibition, confirmed. 69% of 6,200 active. AID 488917. inhibition, % at 12.5 µM. shares compounds with SENP7 inh. recombinant SENP7, Z-RLRGG-aminoluciferin luminescence, 40 min
Casp3 select = caspase-3 inhibition (SENP selectivity assay); shares compounds with SENP7 inh; purified caspase-3, Z-DEVD-aminoluciferin luminescence, 60 min; inhibition, % at 12.5 µM; 60% of 6,200 active;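 active = mean inhibition above about 50%, limit read from the data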;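 also: plate controls were enzyme with DMSO for no effect and wells without caspase-3 for full effect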
Luc interf = interferes with luciferase luminescence in SENP counter-screen | shares compounds with SENP7 inh | Pre-incubated SENP8/Z-RLRGG-aminoluciferin, luciferase luminescence interference | inhibition, % at 12.5 µM | 39% of 6,200 active | AID 488919;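 active = mean inhibition above about 50% when retested at one dose, limit read from the data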;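 also: plate controls were DMSO wells with completed reaction for no effect and substrate without enzyme for full effect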
* hit, by the source's call; nt = no result given. Sampled rows, rich in hits. Any-hit rate of the full collection: about 2.6%.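 The calls were made as follows, unless noted: active = mean inhibition above about 50% in the one-dose retest (limit read from the data); inactive = the rest.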

SMILES	SENP6 block	SENP1 inh	Platelet DG rel	SENP8 block-1	SENP7 inh	SENP8 block-2	SENP8 conf	SENP6 confirm	SENP7 confirm	Casp3 select	Luc interf
COC1(NC(=O)c2ccccc2)C(C)=CC(=O)C=C1C	-9.3	-0.4	3.4	-0.7	-3.5	9.3	nt	nt	nt	nt	nt
Cc1cc(C)cc(N(C(=O)c2csnn2)C(C(=O)NC2CCCCC2)c2ccncc2)c1 (centres undefined)	25.7	1.9	0.4	-2.7	7.6	8.4	nt	nt	nt	nt	nt
Brc1ccccc1-c1nc(-c2ccccc2)no1	96.9*	nt	16.0	95.3*	98.0*	nt	12.8	99.1*	103.1*	93.5*	91.3*
CCC(=O)Nc1cccc(-c2nc3ccc(C)cc3o2)c1	33.4	-0.5	2.2	22.8	23.5	-71.3	nt	nt	nt	nt	nt
O=C(O)c1ccc(N/N=C2/CCCc3ccccc32)cc1	71.5*	1.8	6.7	48.2	16.7	-19.2	70.7*	67.8*	84.3*	72.7*	58.0*
CN(C)c1ccc(N=Cc2ccco2)cc1	5.7	-1.2	nt	-14.4	3.7	17.4	nt	nt	nt	nt	nt
Fc1ccc(CNC(=S)Nc2cccc(Cl)c2)cc1	-8.7	1.5	-0.4	-13.7	-5.0	2.5	nt	nt	nt	nt	nt
COc1ccc2cc(-c3ccccc3F)ncc2c1	97.4*	-3.1	nt	96.6*	99.8*	-119.2	98.3*	99.2*	102.8*	96.3*	96.8*
COc1ccc(/C(N)=N/OC(=O)Cc2ccc(C)cc2)cc1	-3.0	1.5	7.4	-0.1	5.1	25.9	nt	nt	nt	nt	nt
Cc1ccccc1/C=C\c1nc2ccccc2c(=O)[nH]1	76.4*	1.1	6.4	69.1*	84.7*	-74.4	15.0	23.8	62.1*	24.8	-4.3
CCOC(=O)c1cnc(SCCc2ccccc2)nc1N	58.5*	0.4	0.0	13.2	27.6	-2.0	-0.3	25.4	11.3	22.2	31.8
CN(C)c1cccc2c1c(NC(=O)Nc1ccccc1)nn2C	24.1	-1.5	-3.5	7.2	12.0	-92.7	nt	nt	nt	nt	nt
CCOc1ccc(CC(=O)OCn2nnc3ccccc3c2=O)cc1	36.3	1.0	4.2	-3.6	8.2	-1.9	nt	nt	nt	nt	nt
O=C(Nc1nc2ccccc2[nH]1)c1cccs1	17.0	0.0	7.6	44.5	69.4*	-19.1	42.7	72.6*	88.8*	87.5*	10.1
O=[N+]([O-])c1ccc(/C=C/c2ccc3cccc(O)c3n2)cc1	45.3	3.0	-8.5	33.8	53.1*	22.2	0.2	5.2	6.0	10.9	7.3
Oc1ccc(NCc2ccccc2OCc2ccccc2F)cc1	60.1*	1.8	13.8	19.8	31.0	76.5*	17.4	19.9	5.1	6.7	5.2
C=CCOc1cccc(/C=C/c2nc3ccccc3c(=O)[nH]2)c1	37.4	-0.2	5.0	28.3	81.5*	-34.8	-10.2	3.7	11.9	16.7	12.8
Cc1ccc(O)c(-c2cc(-c3ccccc3F)[nH]n2)c1	62.3*	-0.4	-29.8	57.0*	54.6*	22.8	65.7*	71.5*	92.4*	28.1	14.2
Cc1c(C(=O)Nc2ccc(Nc3ccccc3)cc2)cccc1[N+](=O)[O-]	7.7	0.2	-8.9	0.0	0.0	20.2	nt	nt	nt	nt	nt
OCC[C@@H]1C[C@H](O)[C@@H](O)[C@@]2(OCCCc3cc(Cl)ccc32)O1	nt	-0.1	nt	nt	nt	19.4	nt	nt	nt	nt	nt
COC(=O)c1c(-c2ccc(F)cc2)csc1NC(=O)c1ccco1	-2.6	-2.2	12.3	-11.1	-3.9	-495.8	nt	nt	nt	nt	nt
O=C(N/N=C/c1ccc(OC(=O)c2cccs2)cc1)c1cccc(F)c1	16.4	0.5	-2.0	2.6	72.4*	17.2	-9.4	-4.2	-4.3	25.1	4.5
COC(=O)N[C@@H]1C[C@H]2[C@@H]3CC[C@H]4C[C@@H](OC)CC[C@]4(C)[C@H]3CC[C@]12C	4.8	3.8	nt	-3.5	3.2	3.5	nt	nt	nt	nt	nt
O=C(COc1nc2ccccc2nc1N1CCOCC1)Nc1ccc(S(=O)(=O)N2CCCC2)cc1	1.6	-39.8	-8.8	4.9	-0.1	-24.9	nt	nt	nt	nt	nt
CC(C)[C@H](NC(=O)N1CCn2c1nc1ccccc12)C(=O)N[C@H](C(=O)O)c1ccccc1	-5.3	1.0	-5.1	-7.1	-8.9	10.7	nt	nt	nt	nt	nt
SMILES	SENP6 block	SENP1 inh	Platelet DG rel	SENP8 block-1	SENP7 inh	SENP8 block-2	SENP8 conf	SENP6 confirm	SENP7 confirm	Casp3 select	Luc interf
COc1ccc(C2C(C(=O)O)CCC(=O)N2c2ccc(OC)cc2)cc1 (centres undefined)	-33.7	-1.6	-4.4	-0.6	-5.9	13.7	nt	nt	nt	nt	nt
O=C(Nc1ccc(Cl)c(Cl)c1)Nc1ccccc1C(=O)O	99.9*	-1.4	29.6	97.6*	100.5*	-262.5	3.8	101.3*	104.2*	99.9*	100.0*
Cc1ccc(SCC(=O)Nc2cc([N+](=O)[O-])ccc2O)cc1	-16.1	0.9	1.4	78.6*	3.9	38.2	-12.8	26.2	56.8*	39.2	37.6
Cn1nnnc1SCC(=O)Nc1cc(C(C)(C)C)nn1-c1ccccc1	3.3	0.1	-18.9	0.4	3.2	9.8	nt	nt	nt	nt	nt
Cc1ccc(C)c(NC(=O)COC(=O)CCNC(=O)c2ccco2)c1	4.2	-1.5	nt	-7.3	-0.5	8.4	nt	nt	nt	nt	nt
CCOC(=O)Cn1c2ccccc2c2nc(C)sc21	14.6	-0.6	-7.2	2.3	-6.6	18.5	nt	nt	nt	nt	nt
Cc1cccc2[nH]c(-c3ccc(NC(=O)c4ccco4)cc3)nc12	91.1*	0.5	9.0	77.3*	89.6*	-212.7	-21.7	79.5*	95.7*	75.3*	77.7*
Cc1cc(NC(=O)c2noc3c2CCc2ccccc2-3)no1	-28.5	0.4	2.5	-28.0	-1.9	8.0	nt	nt	nt	nt	nt
CCCCn1c(SCC(=O)OCC)nnc1-c1ccoc1C	-14.4	0.7	6.9	-6.6	-8.2	19.1	nt	nt	nt	nt	nt
N/C(=N\OC(=O)c1ccccc1Cl)c1ccccn1	96.0*	-0.8	56.0*	93.1*	100.5*	5.6	97.3*	97.9*	102.5*	98.4*	96.9*
CC(C)(C)NC(=O)CN(C(=O)CSc1nnc(COc2ccccc2)o1)c1cccc(F)c1	-4.8	1.1	-6.5	2.5	52.4*	11.9	-0.3	-1.1	-3.3	-3.5	-4.3
CN(C(=O)c1cc(C(=O)N(C)c2ccccc2)cc([N+](=O)[O-])c1)c1ccccc1	15.4	0.3	-2.5	-5.8	-2.7	31.1	nt	nt	nt	nt	nt
Fc1ccc(/C=N/Nc2nccnc2Cl)cc1	93.1*	2.0	6.7	86.3*	94.3*	-144.6	92.8*	93.3*	99.7*	96.3*	92.3*
